ROMK primary = modulates human ROMK potassium channel activity; AID 1918; hit rate 2% among 130,000; B-score at 10 µM; Tet-inducible ROMK, thallium flux fluorescence; actives lie on both sides; P48048;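 active = signal ratio slope over the read window, or its plate-corrected B-score, at least 3 SD from the plate mean, either direction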;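 also: B-score of the F/F0 ratio slope over 7 to 12 s after thallium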
PKD1 kinase inh = blocks activity of human protein kinase D1; inhibition, % (concentration not given with the values); hit rate 0.056% among 200,000; PKD1 kinase fluorescence polarization assay; AID 797; in the data active = inhibition above about 50%
Cl transport mod = modulates chloride dependent transport by human KCC2 | Q9H2X9 | B-score of Tl+ flux slope (higher = more flux/activation; lower = inhibition) at 10 µM | hit rate 2.2% among 190,000 | KCC2 cells, thallium flux FluoZin-2 fluorescence;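 active = thallium flux slope and its plate-corrected score both differing from the plate sample mean at a set confidence after two filtering rounds, in either direction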;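 also: slope of fluorescence scaled to starting intensity during 10 to 20 s after thallium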
Rad51 HR inh = blocks human Rad51 in homologous recombination | inhibition, % at 10 µM | hit rate 0.085% among 200,000 | hRad51 DNA strand exchange, fluorescence dequenching | Q06609 | AID 1385;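 active = inhibition above 40% at the single screening dose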;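 also: 0% = DMSO control wells and 100% = blanks with heterologous ssDNA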
Target sequence (Q06609 whole entry, looked up): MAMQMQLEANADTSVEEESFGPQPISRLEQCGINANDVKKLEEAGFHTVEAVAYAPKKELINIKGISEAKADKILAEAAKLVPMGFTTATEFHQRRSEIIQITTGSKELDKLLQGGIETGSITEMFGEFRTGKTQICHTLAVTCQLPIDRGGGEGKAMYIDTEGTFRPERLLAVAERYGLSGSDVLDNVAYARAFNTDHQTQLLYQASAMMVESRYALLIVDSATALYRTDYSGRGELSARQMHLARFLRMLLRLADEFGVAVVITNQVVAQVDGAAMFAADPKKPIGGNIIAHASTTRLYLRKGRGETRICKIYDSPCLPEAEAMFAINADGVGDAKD
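Test system: preformed human Rad51 ssDNA filaments; also added: Donor/quencher-labelled 47-bp dsDNA substrate; doses: 10 µM final, single point; times: 37 °C 15-min filament assembly, 30-min compound preincubation, 15-min exchange; detection: FRET fluorescence dequenching, excitation 485 nm, emission 520 nm; read-out basis: Fluorescence-based percent inhibition, control- and blank-normalised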
The depositor's hits bear a star; . = no result given. Sampled rows, rich in hits. Any-hit rate of the full collection: about 3%.

SMILES	ROMK primary	PKD1 kinase inh	Cl transport mod	Rad51 HR inh
CNc1cncc(C(=O)O)c1	0.17	3	-0.26	7
CCC(=O)N1CCN(c2ccccc2NC(=O)COc2cccc(C)c2)CC1	.	2	13*	2
CCOC(=O)CC(NS(=O)(=O)c1ccc(OC)c(C)c1)c1cccc([N+](=O)[O-])c1 (stereo not drawn)	-0.98	4	-1.2	-5
CCN(CC)c1ccc(NC(=O)CCCOc2cccc(C)c2)cc1	.	4	2.2	41*
CC(C)c1ccc(-n2cccc2/C=C2/C(=N)N3C=CSC3=NC2=O)cc1	-0.95	4	22*	-9
CC1(CCc2ccccc2)NC(=O)N(CC(=O)Nc2ccc3c(c2)OCCO3)C1=O (stereo not drawn)	0.91	-9	0.053	-7
CCCCn1c(CNC(=O)CCC)nc2ccccc21	.	-5	-0.0083	1
Cc1cccc(S(=O)(=O)c2c(N)n(Cc3ccco3)c3nc4ccccc4nc23)c1	-2.9*	6	-5.5*	0
CCNC(=O)C12CCC(C)(C(=O)O1)C2(C)C (stereo not drawn)	0.31	3	0.64	5
CCOC(=O)c1c(NS(=O)(=O)c2cccc(OC)c2)sc2c1CCC2	-0.31	-6	38*	7
CC(C)c1ccccc1NC(=O)COC(=O)/C=C/c1cccc([N+](=O)[O-])c1	.	-14	1.4	-2
COc1cccc(NC(=S)N/N=C2/CCCCc3ccccc32)c1	.	-3	24*	-2
COc1cc(C(=O)OCC(=O)NCCN2C(=O)CSC2=O)ccc1OCc1c(C)noc1C	-0.18	-7	0.37	.
CCOC(=O)C1=NN(C(=O)Cc2ccccc2)C(O)(c2ccc(Cl)cc2)C1 (stereo not drawn)	-0.022	-2	1.3	.
COc1ccc(C(=O)N/N=C/c2sc3ccccc3c2O)cc1	-4.5*	-3	0.32	-182
CC(C)NC(=O)c1onc(CSc2ccc(Cl)cc2)c1C(=O)O	.	-2	-0.83	1
Cc1cc(N=NC(=O)c2ccccc2O)c2ccccc2c1O	-1.2	-4	-3.5*	8
Cc1cc(=S)[nH]c2c(C)cccc12	1.6	2	31*	2
Cc1ccc(Nc2ccc(NCc3ccccc3)nn2)cc1C	0.19	4	0.22	-24
COc1cc(/C=C(\C#N)c2nc3ccccc3[nH]2)c([N+](=O)[O-])cc1OCc1ccccc1	-2.8	-9	-4.5*	-38
CCn1c(=S)[nH]c2cc(C(=O)OC)ccc2c1=O	2.2	-1	9.2*	1
Cc1ccc(-n2[nH]c(C)c(C=Nc3cc(C)ccn3)c2=O)cc1	-0.0061	-4	4.2*	0
CC(=O)Nc1ccc2c(c1)C(=O)N(c1cccc(C)c1)C2=O	.	.	.	14
Cc1csc(NC(=O)CSc2nnc(-c3ccco3)n2C)n1	.	-2	-1.4	-8
CCOC(=O)c1ccccc1NC(=O)N[C@@H](C)C(=O)OC	2.3*	-3	-3.4*	1
SMILES	ROMK primary	PKD1 kinase inh	Cl transport mod	Rad51 HR inh
O=C(N/N=C/c1ccc2cccc(OCc3ccccc3)c2n1)c1ccc(Br)cc1	0.9	3	11*	-3
CCCCn1c(-c2csc3c2CCCC3)n[nH]c1=S	-0.58	-3	3*	-4
Cc1ccc(C2CC2c2n[nH]c(=S)n2-c2ccc(C)cc2)cc1 (stereo not drawn)	0.06	-1	21*	0
CS(=O)(=O)N1CCN(C(=O)c2ccc(Cl)s2)CC1	0.23	-2	0.3	43*
Cc1c(C=O)c(=O)n(-c2ccccc2)n1-c1ccccc1	0.0079	1	0.34	.
O=C(Cc1coc(-c2ccc(F)cc2)n1)NCc1ccccc1	-0.38	-4	-2.6*	-2
Cc1ccc(NC(=O)c2ccc(NCc3ccco3)c([N+](=O)[O-])c2)cc1Cl	.	-6	-1.1	-17
Cc1sc2nc[nH]c(=S)c2c1-c1ccccc1	6.4*	3	31*	3
Cc1cc(C)c2cc(C(=O)Nc3ccc4c(c3)OCO4)[nH]c2c1	-0.24	.	0.29	12
CC(=O)Nc1ccc(NC(=O)C(C)OC(=O)c2ccccc2NS(=O)(=O)c2cccs2)cc1 (stereo not drawn)	.	.	-2.9	6
COc1ccccc1-c1nnc(NC(=O)CSc2nncn2C)s1	-1.3	-5	0.92	19
COc1ccc(C(=O)N/N=C/c2cccc3cccnc23)cc1	-0.11	3	-0.94	.
CCc1ccc(C2C(C#N)=C(N)SC(N)=C2C#N)cc1	-4.2*	5	7.9*	-94
COc1ccc2nc(/N=C/c3c(C)[nH]n(-c4ccc(C)cc4)c3=O)sc2c1	.	0	54*	-3
CC1=C(C#N)C(=O)N(C2CCS(=O)(=O)C2)C(=O)/C1=C\c1ccco1 (stereo not drawn)	-2.9*	.	0.99	-53
Cc1ccc(C)c(C(=O)OCC(=O)Nc2ccc(N3CCOCC3)cc2)c1	-0.098	-6	.	28

Assay outcomes deposited in PubChem BioAssay by several laboratories.
